Compound activity: PubChem BioAssay, several laboratories
A1 inh = inhibitors of the anti-apoptotic protein A1, read as caspase activation | MEF A1-2A-BIM cells, Caspase-Glo 3/7 luminescence, 3 h; percent of clofoctol response, vehicle zero | caspase activation, % (test concentration not listed) | 330,000 compounds, 0.066% hits | AID 2462;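 active = over half of replicate activation scores above 10%, or exactly half above 10 with the replicate mean above 10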
MC4R barr agon = agonists of human melanocortin 4 receptor (MC4R) beta-arrestin | U2OS MC4R beta-arrestin complementation, luminescence; percent of melanotan II response, DMSO zero | activation, % at 8.9 µM | 360,000 compounds, 0.98% hits;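 active = activation above a per-plate cutoff, the mean activation of sample wells on that plate plus 3 SD, cut at about 8% in these data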
Target sequence (P32245 whole entry, looked up): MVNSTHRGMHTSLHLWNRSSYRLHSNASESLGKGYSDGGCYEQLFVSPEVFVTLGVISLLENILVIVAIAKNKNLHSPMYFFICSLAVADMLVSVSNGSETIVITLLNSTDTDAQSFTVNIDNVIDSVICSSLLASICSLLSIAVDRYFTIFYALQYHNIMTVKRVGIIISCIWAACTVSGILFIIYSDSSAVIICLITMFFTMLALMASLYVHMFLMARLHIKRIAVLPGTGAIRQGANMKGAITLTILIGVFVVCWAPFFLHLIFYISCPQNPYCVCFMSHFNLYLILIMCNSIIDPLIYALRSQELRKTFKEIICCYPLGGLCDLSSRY
NALP3 yeast inh = inhibitors of NALP3 inflammasome in yeast. Yeast reconstituted NLRP3/ASC/caspase-1, beta-gal luminescence, 24 h. inhibition, % at 10 µM. 330,000 compounds, 0.39% hits;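 active = inhibition of 50% or more; inactive = inhibition below 50%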;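 also: plate controls were induced DMSO wells for no effect and uninduced yeast grown without galactose for full effect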
Tb MetRS inh = Trypanosoma brucei MetRS inhibition; purified T. brucei MetRS, ATP depletion, Kinase-Glo luminescence; inhibition, % at 11.9 µM; 360,000 compounds, 0.4% hits;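 active = inhibition above a per-plate cutoff of the control wells' mean inhibition plus 3 SD, cut at about 5.5% in these data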;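 also: 0% = DMSO wells median and 100% = median of wells with control inhibitor compound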
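Assay system: T. brucei methionyl-tRNA synthetase, purified | Medium: HEPES buffer with MgCl2, KCl, DTT, spermine, BSA, pyrophosphatase | Compound: 11.9 µM single point | Incubation: 15 min enzyme-compound preincubation, 2 h reaction, 10 min detection, 25 °C | Measured by: Kinase-Glo luciferase luminescence reporting remaining unconsumed ATP | Measure: % inhibition normalized to control-well medians | Replication: Singlicate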
NALP1 yeast inh = inhibitors of NALP1 inflammasome in yeast | S. cerevisiae NALP1/ASC/caspase-1 growth, X-gal OD620, 72 h | inhibition, % at 10 µM | 280,000 compounds, 0.61% hits | AID 2071; in the data active = inhibition mostly above about 24%, no sharp cut-off; inactive = mostly below about 32%
MC4R antagonist = antagonists of human melanocortin 4 receptor (MC4R) | MC4R-expressing cells, MTII-stimulated cAMP, LANCE TR-FRET | inhibition, % at 6.5 µM | 360,000 compounds, 0.48% hits | AID 540295;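 active = inhibition above its plate's cutoff, the mean of tested wells on that plate plus 3 SD, cut at about 29% in these data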;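 also: 0% = Melanotan II alone and 100% = Melanotan II plus saturating MCL0020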
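System – human MC4R-expressing U2OS cells · Also added – Melanotan II · Dosing – one concentration, 6.5 µM nominal · Timing – 30-min compound, 1-h challenge, 1-h detection, room temperature · Measured by – Eu-cAMP/anti-cAMP TR-FRET, emission 671 nm · Replicates – singlicate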
Numbers without * were called inactive; ? = inconclusive; / = not tested or not shown. Compounds with a hit are over-represented: about 2.5% of the library has one in this group of screens.

SMILES	A1 inh	MC4R barr agon	NALP3 yeast inh	Tb MetRS inh	NALP1 yeast inh	MC4R antagonist
CC1CCN(C(=O)COC(=O)c2ccc(Br)o2)CC1	0	-3	25	0	34*	-4
COc1ccc2c(CC(=O)Nc3ccc4nc(N5CCOCC5)sc4c3)coc2c1	/	4	/	0	/	17
COc1ccc(NS(=O)(=O)c2cccc(C(=O)NCCCn3ccnc3)c2)cc1	0	-2	4	0	/	1
CCCCNC(=O)c1cc(-c2ccc(OC)c(OC)c2)on1	/	1	18	0	43*	6
CCc1nnc(NC(=O)CCC(=O)Nc2ccccc2)s1	0	-2	6	-1	1	1
O=C(CSc1cccc[n+]1[O-])NC1CCCCC1	8.3*	-5	-1	0	/	-1
CC(C)=C1C2CCC1C1C(=O)N(NC(=O)COc3ccc(Cl)c(C)c3)C(=O)C21 (centres undefined)	0	2	15	0	41*	10
COc1ccc(NC(=O)CCn2c(=S)[nH]c3ccccc3c2=O)cc1	1	8.6*	12	0	27	8
COc1ccc(C(C)(C)C)cc1NC(=O)CSc1ncn[nH]1	/	-1	6	0	/	1
O=C(COC(=O)Cn1cnc2ccccc21)Nc1ccc2c(c1)C(=O)c1ccccc1C2=O	-4	2	33	-1	50*	0
O=C(Nc1ccc2c(c1)CCC2)c1cnn2c1NC(c1ccco1)CC2C(F)(F)F (centres undefined)	0	17*	24	-2	29	12
COc1cccc(NC(=O)CN2C(=O)COc3ccc(S(=O)(=O)N4CCCCCC4)cc32)c1	2	-1	2	1	0	20
Cc1cc(NC(=O)CSc2nc(-c3cccnc3)ccc2C#N)no1	0	0	-4	-1	19	11
CC(NC(=O)c1ccco1)C(=O)N1CCc2ccccc2C1 (centres undefined)	0	-1	13	-1	43*	-2
CCN(CC(=O)Nc1c(F)cccc1F)C(=O)c1ccc(OCC(=O)N2CCOCC2)c(OC)c1	/	-2	/	0	/	0
Cc1cccc2nnc(-c3ccccc3)n12	/	0	/	0	/	-4
CCCCCCC(CC(=O)NCc1cccnc1)CC(=O)NCc1cccnc1	0	-2	8	0	19	5
CC1(C)CC[C@]2(C(=O)O)CC[C@]3(C)C(=CCC4[C@@]5(C)CC[C@H](O)C(C)(C)C5CC[C@]43C)C2C1 (some centres undefined)	?	-1	/	0	23	3
Cc1cccc(NC(=O)COC(=O)CC2CCCC2)c1C	/	0	30	0	/	7
O=C(Nc1nccs1)c1cc2sccc2n1Cc1ccc(F)cc1	0	8.9*	-28	-1	14	4
CCOc1ccc(C(=O)C(CN2CCOCC2)c2ccccc2)cc1 (centres undefined)	-1	-2	/	1	84*	2
CCOC(=O)c1ccc(NC(=O)c2nc[nH]c2C(=O)NC[C@H](C)O)cc1	/	0	/	0	/	9
COc1cccc(-c2sc3ccccc3c2-c2ccc(OCCN3CCCCC3)cc2)c1	0	18*	41	0	/	17
CC1(c2ccccc2)NC(=O)N(CC(=O)N2CCOCC2)C1=O (centres undefined)	1	-2	-6	-1	36*	2
O=C(CCN1C(=O)C2C3C=CC(C3)C2C1=O)NC1CCCCC1 (centres undefined)	1	1	3	-1	37*	-10
SMILES	A1 inh	MC4R barr agon	NALP3 yeast inh	Tb MetRS inh	NALP1 yeast inh	MC4R antagonist
Cc1cc(OCCCCCn2ccnc2)cc(C)c1Cl	0	-2	26	0	26*	4
Cc1c(C(=O)NCc2cccc(C(F)(F)F)c2)sc(=O)n1Cc1ccc(S(=O)(=O)N(C)C)cc1	/	0	/	0	/	17
COC12CC(=O)C(C(C)=O)=C(O)C1(C)c1c(O)c(C)c(O)c(C(C)=O)c1O2 (centres undefined)	/	2	/	-1	/	3
COc1cc(OC)c(/C=N/NC(N)=S)cc1Br	0	-1	8	0	37	5
CC1(c2ccc3ccccc3c2)NC(=O)N(CC(=O)Nc2ncccc2O)C1=O (centres undefined)	0	-1	1	-1	/	-6
CCCCNS(=O)(=O)c1ccc2nc(SCC(N)=O)[nH]c2c1	-2	0	2	1	-7	21
Cc1cccnc1NC(=O)Nc1ccc(F)cc1	-3	-1	27	-1	28*	11
CC(NC(=O)CCC1COc2ccccc2O1)c1ccccc1 (centres undefined)	0	1	20	0	42*	12
COc1ccc(S(=O)(=O)N(C)Cc2cccs2)cc1Br	1	0	32	-1	41*	0
Cc1cccc(-c2cc(NC=O)c3ncc(-c4cccc(C(=O)N(C)C)c4)n3c2)c1	/	2	/	1	/	-10
COc1ccccc1C(=O)NC(=S)Nc1ccc(Cc2ccncc2)cc1	-3	13*	13	0	-1	15
COCCN=C1Sc2nc3ccc(C)cc3cc2CN1Cc1ccco1	0	-1	1	0	48*	-3
CC(C)c1onc(C(=O)N(C)Cc2ccccc2)c1[N+](=O)[O-]	0	1	12	1	53*	8
CCOc1ccc(C2=Nn3c(nnc3-c3ccccc3OC)SC2)cc1	-1	-2	/	0	-3	-21
O=C(COC(=O)c1ccccc1)NCc1ccco1	1	-1	8	-1	-6	-1
Cc1cccc(C)c1NC(=O)C1(C)CSCC(=O)N1CC(C)C (centres undefined)	/	/	/	-1	/	/
CS(=O)(=O)N(CC(=O)NC1CCCCC1)Cc1ccc(F)cc1	2	-2	3	-1	-9	19
CCCc1nc2oc3c(Cl)ncnc3c2c2c1CCCC2	1	-1	25	0	9	18
CC(C)(Cl)C1Cc2cc3ccc(=O)oc3cc2O1 (centres undefined)	0	1	9	-1	24*	-3
CN(C1=C(NC(=O)c2ccccc2)C(=O)c2ccccc2C1=O)C1CCS(=O)(=O)C1 (centres undefined)	-1	-2	-13	0	43*	-13
NC(=O)c1ccsc1NC(=O)CCS(=O)(=O)c1ccc(F)cc1	1	-4	7	0	/	-4
O=C(Nc1cccc(C(F)(F)F)c1)Oc1ccc(Cl)c2cccnc12	0	0	/	-1	48*	10
O=[N+]([O-])c1cnccc1Nc1ccccc1	0	0	7	0	33*	1
